Data taken from ChEMBL document CHEMBL4251662, “Alkyl indole-based cannabinoid type 2 receptor tools: Exploration of linker and fluorophore attachment” (Eur J Med Chem, 2018).
Calls of active or inactive are those of the source. The rule behind the calls is not given here.

Tests used:
Cannabinoid receptor 1 [1] = target: T1, Cannabinoid receptor 1 (Homo sapiens, UniProt P21554); assay: Displacement of [3H]CP55,940 from N-terminal HA-tagged human CB1 receptor expressed in HEK293 cell membranes after 1 hr by microbeta scintillation counting method
T1 sequence (P21554 whole entry): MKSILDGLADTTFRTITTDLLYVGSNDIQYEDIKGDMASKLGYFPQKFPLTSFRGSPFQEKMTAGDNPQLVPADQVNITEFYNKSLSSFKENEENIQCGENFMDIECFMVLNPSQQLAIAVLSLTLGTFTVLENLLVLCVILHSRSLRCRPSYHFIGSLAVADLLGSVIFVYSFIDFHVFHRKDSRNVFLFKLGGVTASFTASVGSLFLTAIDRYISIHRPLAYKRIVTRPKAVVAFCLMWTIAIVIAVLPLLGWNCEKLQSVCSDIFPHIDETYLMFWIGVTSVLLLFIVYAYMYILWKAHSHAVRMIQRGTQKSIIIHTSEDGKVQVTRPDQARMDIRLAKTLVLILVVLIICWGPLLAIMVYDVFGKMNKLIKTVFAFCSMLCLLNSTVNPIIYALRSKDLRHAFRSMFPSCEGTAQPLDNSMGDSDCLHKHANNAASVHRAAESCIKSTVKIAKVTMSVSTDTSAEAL

Cannabinoid receptor 2 [2] = target: T2, Cannabinoid receptor 2 (Homo sapiens, UniProt P34972); assay: Displacement of [3H]CP55,940 from N-terminal HA-tagged human CB2 receptor expressed in HEK293 cell membranes after 1 hr by microbeta scintillation counting method
T2 sequence (P34972 whole entry): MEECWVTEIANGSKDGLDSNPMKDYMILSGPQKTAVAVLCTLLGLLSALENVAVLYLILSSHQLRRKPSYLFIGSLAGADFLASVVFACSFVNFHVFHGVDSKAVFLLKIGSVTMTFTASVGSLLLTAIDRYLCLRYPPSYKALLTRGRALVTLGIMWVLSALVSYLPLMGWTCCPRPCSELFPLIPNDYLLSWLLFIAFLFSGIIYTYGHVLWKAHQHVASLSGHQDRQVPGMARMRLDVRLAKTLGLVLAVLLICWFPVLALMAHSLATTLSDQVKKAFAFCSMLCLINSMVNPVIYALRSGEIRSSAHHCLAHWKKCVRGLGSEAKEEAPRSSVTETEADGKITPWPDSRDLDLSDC

Cannabinoid receptor 1 [3] = target: T1, Cannabinoid receptor 1; assay: Displacement of [3H]CP55,940 from N-terminal HA-tagged human CB1 receptor expressed in HEK293 cell membranes at 10 uM after 1 hr by microbeta scintillation counting method relative to control
Procedure, shortened: (§1)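 Single-point competition screen against [3H]CP55,940 in HEK293 cells over-expressing 3HA-tagged hCB2 or hCB1. Compounds giving more than 50% displacement went on to full concentration-response curves.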

Cannabinoid receptor 2 [4] = target: T2, Cannabinoid receptor 2; assay: Displacement of [3H]CP55,940 from N-terminal HA-tagged human CB2 receptor expressed in HEK293 cell membranes at 10 uM after 1 hr by microbeta scintillation counting method relative to control; procedure, shortened: as §1
HEK293 [5] = assay: Effect on forskolin-stimulated cAMP level in HEK293 cells at 1 uM by BRET assay relative to control; format: ADME, cell-based; settings: human, hek293, 1 µM
Procedure, shortened: (§2)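 Wild-type HEK293 cells lacking transfected receptor, tested at 10 µM and 1 µM. Forskolin-stimulated cAMP measured by BRET as a check that responses are receptor-mediated.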

HEK293 [6] = assay: Effect on forskolin-stimulated cAMP level in HEK293 cells at 10 uM by BRET assay relative to control; format: ADME, cell-based; settings: human, hek293, 10 µM; procedure, shortened: as §2
Cannabinoid receptor 2 [7] = target: T2, Cannabinoid receptor 2; assay: Agonist activity at N-terminal HA-tagged human CB2 receptor expressed in HEK293 cells transfected with YFP-Epac-RLuc assessed as decrease in forskolin-stimulated cAMP level by BRET assay relative to control; format: functional, cell-based
Procedure, shortened: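 BRET cAMP biosensor read-out in HEK293 cells expressing HA-tagged human CB1 or CB2, with forskolin stimulation (5 µM). Concentration-response curves; area-under-curve values normalised to forskolin alone = 100% and basal = 0%. EC50 taken for agonists and IC50 for inverse agonists. Mean of at least three independent experiments, each point in duplicate.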

Cannabinoid receptor 2 [8] = target: T2, Cannabinoid receptor 2; assay: Agonist activity at N-terminal HA-tagged human CB2 receptor expressed in HEK293 cells transfected with YFP-Epac-RLuc assessed as decrease in forskolin-stimulated cAMP level at 10 uM by BRET assay; format: functional, cell-based
Procedure, shortened: (§3)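 Single-concentration screen at 10 µM in CB receptor-expressing HEK293 cells, run with and without CP55,940 as reference agonist. Forskolin-stimulated cAMP read by BRET biosensor. A fall in cAMP is scored as agonism and a rise as inverse agonism.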

Cannabinoid receptor 1 [9] = target: T1, Cannabinoid receptor 1; assay: Agonist activity at N-terminal HA-tagged human CB1 receptor expressed in HEK293 cells transfected with YFP-Epac-RLuc assessed as decrease in forskolin-stimulated cAMP level at 10 uM by BRET assay; format: functional, cell-based; procedure, shortened: as §3

In the case of COc1ccc(C(=O)c2cn(CCN3CCOCC3)c3ccc(OCCCCCCC(=O)NCCOCCOCCNC(=O)CCCCCNC(=O)COc4ccc(/C=C/C5=[N+]6C(=Cc7ccc(-c8cccs8)n7[B-]6(F)F)C=C5)cc4)cc23)cc1, the Ki (Cannabinoid receptor 1 [1]; read-out: Ki) is reported as greater than 10 µM and the Ki (Cannabinoid receptor 2 [2]; read-out: Ki) is reported as greater than 10 µM.
COc1ccc(C(=O)c2cn(CCN3CCOCC3)c3ccc(OCC(=O)NCCCCCCCCN)cc23)cc1 gave an inhibition (Cannabinoid receptor 1 [3]) greater than 50%, a Ki (Cannabinoid receptor 2 [2]; read-out: Ki) greater than 10 µM and an inhibition (Cannabinoid receptor 2 [4]) greater than 50%.
COc1ccc(C(=O)c2cn(CC3CCOCC3)c3ccc(OCCOCCOCCOCCNC(C)=O)cc23)cc1 was tested, and the Ki (Cannabinoid receptor 1 [1]; hek293) was “Not Active”, the Ki (Cannabinoid receptor 2 [2]; read-out: Ki) was greater than 10 µM and the inhibition (Cannabinoid receptor 2 [4]) was greater than 50%.
COc1ccc(C(=O)c2cn(CC3CCOCC3)c3ccc(OCC(=O)NC(C)(C)C(=O)NC(C)(C)C(=O)NCCNC(=O)CCCCCNC(=O)COc4ccc(/C=C/C5=[N+]6C(=Cc7ccc(-c8cccs8)n7[B-]6(F)F)C=C5)cc4)cc23)cc1 showed a Ki (Cannabinoid receptor 2 [2]; read-out: Ki) greater than 10 µM.
In the case of COc1ccc(C(=O)c2cn(CC3CCOC3)c3ccc(O)cc23)cc1 (stereo not given), the Ki (Cannabinoid receptor 1 [1]; hek293) is reported as “Not Active”, the Ki (Cannabinoid receptor 2 [2]; read-out: Ki) is reported as greater than 10 µM and the inhibition (Cannabinoid receptor 2 [4]) is reported as greater than 50%.
COc1ccc(C(=O)c2cn(CCN3CCOCC3)c3ccc(OCC(=O)NC(C)(C)C(=O)NC(C)(C)C(=O)NCCNC(=O)CCCCCNC(=O)COc4ccc(/C=C/C5=[N+]6C(=Cc7ccc(-c8cccs8)n7[B-]6(F)F)C=C5)cc4)cc23)cc1 was tested, and the Ki (Cannabinoid receptor 2 [2]; read-out: Ki) was greater than 10 µM.
Compound CC(C)(NC(=O)COc1ccc2c(c1)c(C(=O)c1cccc3ccccc13)cn2CCN1CCOCC1)C(=O)NC(C)(C)C(=O)NCCNC(=O)CCCCCNC(=O)COc1ccc(/C=C/C2=[N+]3C(=Cc4ccc(-c5cccs5)n4[B-]3(F)F)C=C2)cc1 has a Ki (Cannabinoid receptor 2 [2]; read-out: Ki) greater than 10 µM.
In the case of COc1ccc(C(=O)c2cn(CCN3CCOCC3)c3ccc(OCC(=O)NCCCCCCCCNC(=O)CCCCCNC(=O)COc4ccc(/C=C/C5=[N+]6C(=Cc7ccc(-c8cccs8)n7[B-]6(F)F)C=C5)cc4)cc23)cc1, the Ki (Cannabinoid receptor 2 [2]; hek293) is reported as “Not Active”.
NCCCCCCCCNC(=O)COc1ccc2c(c1)c(C(=O)c1cccc3ccccc13)cn2CCN1CCOCC1 gave an inhibition (Cannabinoid receptor 1 [3]) greater than 50%, a Ki (Cannabinoid receptor 2 [2]; read-out: Ki) greater than 10 µM and an inhibition (Cannabinoid receptor 2 [4]) greater than 50%.
With Cc1c(C(=O)c2cccc3ccccc23)c2cccc3c2n1[C@H](CN1CCOCC1)CO3 [WIN-552122] the Activity (HEK293 [5]) was 96.1% and the Activity (HEK293 [6]) was 102.6%.
For NCCOCCOCCNC(=O)COc1ccc2c(c1)c(C(=O)c1cccc3ccccc13)cn2CCN1CCOCC1, the inhibition (Cannabinoid receptor 1 [3]) was greater than 50%, the Ki (Cannabinoid receptor 2 [2]; read-out: Ki) was greater than 10 µM and the inhibition (Cannabinoid receptor 2 [4]) was greater than 50%.
In the case of C[C@H](NC(=O)COc1ccc2c(c1)c(C(=O)c1cccc3ccccc13)cn2CCN1CCOCC1)C(=O)N[C@@H](C)C(=O)NCCN, the inhibition (Cannabinoid receptor 1 [3]) is reported as greater than 50% and the Ki (Cannabinoid receptor 2 [2]; hek293) is reported as “Not Active”.
COc1ccc(C(=O)c2cn(CC3CCOCC3)c3c(OCCCCC(=O)NCCOCCOCCNC(C)=O)cccc23)cc1 was tested, and the Ki (Cannabinoid receptor 1 [1]; read-out: Ki) was greater than 10 µM, the inhibition (Cannabinoid receptor 1 [3]) was greater than 50% and the Ki (Cannabinoid receptor 2 [2]; read-out: Ki) was greater than 10 µM. The inhibition (Cannabinoid receptor 2 [4]) was greater than 50%.
O=C(CCCCCNC(=O)COc1ccc(/C=C/C2=[N+]3C(=Cc4ccc(-c5cccs5)n4[B-]3(F)F)C=C2)cc1)NCCOCCOCCNC(=O)COc1ccc2c(c1)c(C(=O)c1cccc3ccccc13)cn2CCN1CCOCC1 showed a Ki (Cannabinoid receptor 2 [2]; read-out: Ki) greater than 10 µM.
For COc1ccc(C(=O)c2cn(CCN3CCOCC3)c3ccc(OCC(=O)N[C@@H](C)C(=O)N[C@@H](C)C(=O)NCCN)cc23)cc1, the inhibition (Cannabinoid receptor 1 [3]) was greater than 50% and the Ki (Cannabinoid receptor 2 [2]; hek293) was “Not Active”.
COc1ccc(C(=O)c2cn(CC3CCOCC3)c3ccc(OCC(=O)N[C@@H](C)C(=O)N[C@@H](C)C(=O)NCCN)cc23)cc1 was tested, and the inhibition (Cannabinoid receptor 1 [3]) was greater than 50% and the Ki (Cannabinoid receptor 2 [2]; hek293) was “Not Active”.
With CCCCCCC(C)(C)c1ccc([C@@H]2C[C@H](O)CC[C@H]2CCCO)c(O)c1 [CP-55940] the Activity (HEK293 [5]) was 99.2%, the Emax (Cannabinoid receptor 2 [7]) was 41% and the Activity (Cannabinoid receptor 2 [8]) was “Active”. The Activity (HEK293 [6]) was 98% and the Activity (Cannabinoid receptor 1 [9]) was “Active”.
With COc1ccc(C(=O)c2cn(CCN3CCOCC3)c3ccc(OCC(=O)NCCOCCOCCNC(=O)CCCCCNC(=O)COc4ccc(/C=C/C5=[N+]6C(=Cc7ccc(-c8cccs8)n7[B-]6(F)F)C=C5)cc4)cc23)cc1 the Ki (Cannabinoid receptor 2 [2]; read-out: Ki) was greater than 10 µM.
COc1ccc(C(=O)c2cn(CCN3CCOCC3)c3cc(O)ccc23)cc1 was tested, and the Ki (Cannabinoid receptor 1 [1]; hek293) was “Not Active”, the Ki (Cannabinoid receptor 2 [2]; read-out: Ki) was greater than 10 µM and the inhibition (Cannabinoid receptor 2 [4]) was greater than 50%.
COc1ccc(C(=O)c2cn(CCN3CCOCC3)c3ccc(OCC(=O)O)cc23)cc1 gave a Ki (Cannabinoid receptor 1 [1]; read-out: Ki) greater than 10 µM, an inhibition (Cannabinoid receptor 1 [3]) greater than 50% and a Ki (Cannabinoid receptor 2 [2]; read-out: Ki) greater than 10 µM. The inhibition (Cannabinoid receptor 2 [4]) was greater than 50%.
With COc1ccc(C(=O)c2cn(CCN3CCOCC3)c3ccc(OCCCCC(=O)NCCOCCOCCNC(=O)CCCCCNC(=O)COc4ccc(/C=C/C5=[N+]6C(=Cc7ccc(-c8cccs8)n7[B-]6(F)F)C=C5)cc4)cc23)cc1 the Ki (Cannabinoid receptor 1 [1]; read-out: Ki) was greater than 10 µM and the Ki (Cannabinoid receptor 2 [2]; read-out: Ki) was greater than 10 µM.
O=C(CCCCCNC(=O)COc1ccc(/C=C/C2=[N+]3C(=Cc4ccc(-c5cccs5)n4[B-]3(F)F)C=C2)cc1)NCCCCCCCCNC(=O)COc1ccc2c(c1)c(C(=O)c1cccc3ccccc13)cn2CCN1CCOCC1 was tested, and the Ki (Cannabinoid receptor 2 [2]; hek293) was “Not Active”.
Work on COc1ccc(C(=O)c2cn(CCN3CCOCC3)c3ccc(OCC(=O)NCCOCCOCCNC(C)=O)cc23)cc1 yielded an inhibition (Cannabinoid receptor 1 [3]) greater than 50%, a Ki (Cannabinoid receptor 2 [2]; read-out: Ki) greater than 10 µM and an inhibition (Cannabinoid receptor 2 [4]) greater than 50%.
Compound O=C(O)COc1ccc2c(c1)c(C(=O)c1cccc3ccccc13)cn2CCN1CCOCC1 has a Ki (Cannabinoid receptor 1 [1]; read-out: Ki) greater than 10 µM, an inhibition (Cannabinoid receptor 1 [3]) greater than 50% and a Ki (Cannabinoid receptor 2 [2]; read-out: Ki) greater than 10 µM. For the same compound, the inhibition (Cannabinoid receptor 2 [4]) was greater than 50%.
COc1ccc(C(=O)c2cn(CCN3CCOCC3)c3ccc(OCC(=O)NCCOCCOCCN)cc23)cc1 was tested, and the inhibition (Cannabinoid receptor 1 [3]) was greater than 50%, the Ki (Cannabinoid receptor 2 [2]; read-out: Ki) was greater than 10 µM and the inhibition (Cannabinoid receptor 2 [4]) was greater than 50%.
